The values below come from ChEMBL document CHEMBL1133562, “Pyrazole ligands: structure-affinity/activity relationships and estrogen receptor-alpha-selective agonists” (J Med Chem, 2000).

Experiment [1] has as its target Estrogen receptor beta (Homo sapiens) (UniProt Q92731). Put plainly: Relative binding affinity was determined for Estrogen receptor 2 using 10 nM [3H]E2 as tracer (estradiol 100%). The procedure, abridged:
(§1)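 Competitive radiometric binding with purified full-length human ERα or ERβ, 10 nM [3H]estradiol tracer. Receptor–tracer complex adsorbed on hydroxylapatite. Incubation at 0 °C for 18-24 h. RBA expressed relative to estradiol = 100%. Mean of at least 2, typically 3 or more, independent determinations (±SD); coefficient of variation 0.3.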

Experiment [2] addresses T1, Estrogen receptor (Homo sapiens) (UniProt P03372).
T1 sequence (whole entry): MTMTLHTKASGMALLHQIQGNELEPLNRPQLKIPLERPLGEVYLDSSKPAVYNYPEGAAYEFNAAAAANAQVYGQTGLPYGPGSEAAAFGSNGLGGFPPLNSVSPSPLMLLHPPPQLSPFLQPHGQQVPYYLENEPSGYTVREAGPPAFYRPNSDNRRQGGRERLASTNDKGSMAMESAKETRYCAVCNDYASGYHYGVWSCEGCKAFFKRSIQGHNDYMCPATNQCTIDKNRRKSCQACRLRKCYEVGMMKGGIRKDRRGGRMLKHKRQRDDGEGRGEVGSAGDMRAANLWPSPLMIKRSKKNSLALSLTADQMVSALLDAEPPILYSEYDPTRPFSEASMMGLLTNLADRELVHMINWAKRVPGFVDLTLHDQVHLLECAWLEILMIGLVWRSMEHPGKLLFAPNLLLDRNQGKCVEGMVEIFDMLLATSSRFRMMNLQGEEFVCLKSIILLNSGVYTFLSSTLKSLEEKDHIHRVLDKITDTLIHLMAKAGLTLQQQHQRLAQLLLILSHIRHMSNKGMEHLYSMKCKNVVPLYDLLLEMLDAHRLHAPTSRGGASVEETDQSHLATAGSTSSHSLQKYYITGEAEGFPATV
Description: Relative binding affinity was determined for Estrogen receptor 1 using 10 nM [3H]-E2 as tracer (estradiol 100%). The method, boiled down:
as §1

Experiment [3] has as its target Estrogen receptor (Homo sapiens) (UniProt Q92731+P03372). Description: RBA ratio between ERalpha and ERbeta. Type of experiment: protein assay.

Sequence of Estrogen receptor beta (Homo sapiens) (Q92731 whole entry): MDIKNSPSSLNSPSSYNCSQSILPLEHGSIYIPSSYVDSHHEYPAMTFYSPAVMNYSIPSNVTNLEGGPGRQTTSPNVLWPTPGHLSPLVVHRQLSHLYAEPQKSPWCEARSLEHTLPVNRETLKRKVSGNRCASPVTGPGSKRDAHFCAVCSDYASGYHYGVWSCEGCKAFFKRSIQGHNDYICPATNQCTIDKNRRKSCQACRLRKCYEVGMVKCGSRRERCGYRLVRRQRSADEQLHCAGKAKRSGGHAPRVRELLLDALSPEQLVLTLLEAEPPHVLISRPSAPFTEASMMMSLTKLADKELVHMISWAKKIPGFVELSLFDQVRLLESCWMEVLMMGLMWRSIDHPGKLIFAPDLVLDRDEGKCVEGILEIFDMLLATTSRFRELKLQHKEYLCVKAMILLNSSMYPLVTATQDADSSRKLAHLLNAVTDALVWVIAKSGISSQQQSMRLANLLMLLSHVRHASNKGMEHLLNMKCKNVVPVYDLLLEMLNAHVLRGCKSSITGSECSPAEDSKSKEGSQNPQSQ
Sequence of Estrogen receptor (Homo sapiens) (UniProt Q92731+P03372) (Q92731 whole entry, looked up, one chain of several): as the sequence (Q92731 whole entry) above

Consider `CCc1c(-c2ccccc2)nn(-c2ccc(O)cc2)c1-c1ccc(O)cc1`, for which the figures for the RBA in experiment [1] and in experiment [2] were 0.8 and 7, respectively. Also, in experiment [3], the Ratio amounted to 9.
Taken in the same sequence, the figures for `CCCCc1c(-c2ccc(O)cc2)nn(-c2ccccc2)c1-c1ccc(O)cc1` were 0.47, 8.7 and 19.
`CCc1c(-c2ccc(O)cc2)nn(-c2ccc(O)cc2)c1-c1ccccc1`: the RBA stood at 0.32 in experiment [1] and 8.9 in experiment [2]. Moreover, the Ratio in experiment [3] was found to be 28.
Take `CCc1c(-c2ccccc2)nn(-c2ccc(O)cc2)c1-c1ccccc1`: the RBA in experiment [1] was 1.5; in experiment [2], 3.1. In addition, in experiment [3], the Ratio came out at 2.1.
Turning to `CC(C)Cc1c(-c2ccc(O)cc2)nn(-c2ccc(O)cc2)c1-c1ccc(O)cc1`, the RBA amounted to 0.89 in experiment [1] and 75 in experiment [2]. Further, the Ratio in experiment [3] is 84.
As to `CCCCc1c(-c2ccc(O)cc2)nn(-c2ccc(O)cc2)c1-c1ccc(O)cc1`, the RBA in experiment [1] was 0.18; in experiment [2], 14. In experiment [3], the Ratio was 77.
`CCCc1c(-c2ccc(O)cc2)nn(-c2ccc(O)cc2)c1-c1ccc(O)cc1` gave an RBA in experiment [2] of 49.
In the case of `Cc1c(-c2ccc(O)cc2)nn(-c2ccccc2)c1-c1ccc(O)cc1`, the RBA in experiment [1] was found to be 0.28; in experiment [2], 0.76. The Ratio in experiment [3] is 2.7.
With `CCCc1c(-c2ccc(O)cc2)nn(-c2ccccc2)c1-c1ccc(O)cc1`, the RBA in experiment [1] came to 0.52; in experiment [2] it was 16.8. Also, the Ratio in experiment [3] was found to be 32.
As for `CCc1c(-c2ccccc2)nn(-c2ccccc2)c1-c1ccc(O)cc1`, the values for the RBA in experiment [1] and in experiment [2] were 0.06 and 0.04, respectively. Moreover, the Ratio in experiment [3] was 0.67.
Take `CCc1c(-c2ccc(O)cc2)nn(-c2ccc(O)cc2)c1-c1ccc(O)cc1`: the RBA in experiment [1] is 0.15; in experiment [2], 36. The Ratio in experiment [3] amounted to 240.
In the case of `CCc1c(-c2ccc(O)cc2)nn(-c2ccccc2)c1-c1ccccc1`, the RBA turned out to be 0.61 in experiment [1] and 2.6 in experiment [2]. The Ratio in experiment [3] worked out at 4.3.
For the molecule `CC(C)c1c(-c2ccc(O)cc2)nn(-c2ccccc2)c1-c1ccc(O)cc1`, the values for the RBA in experiment [1] and in experiment [2] were 0.86 and 5.6, respectively. The Ratio in experiment [3] stood at 6.5.
Consider `CCc1c(-c2ccc(O)cc2)nn(-c2ccccc2)c1-c1ccc(O)cc1`, for which the RBA in experiment [1] worked out at 1.1; in experiment [2], 31. The Ratio in experiment [3] amounted to 28.
In the case of `CC(C)Cc1c(-c2ccc(O)cc2)nn(-c2ccccc2)c1-c1ccc(O)cc1`, the RBA in experiment [1] was 1.4; in experiment [2] it was 56. Also, the Ratio in experiment [3] stood at 40.
